Screening data: PubChem BioAssay, several laboratories
Hits are enriched below; roughly 5.1% of the tested compounds scored in any of these assays.
M1 antag: M1 muscarinic receptor (rat) antagonism | 3.4% of 64,000 active | CHO-M1 cells, Fluo-4 calcium, ACh EC80 antagonist mode; stronger effect = lower value | AID 628 | P08482 | B-score at 10 µM;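 active means calcium fluorescence response, raw or row-and-column corrected B-score, differing from the plate sample mean either way at a set confidence level, mostly lower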
Target sequence (P08482 whole entry, looked up): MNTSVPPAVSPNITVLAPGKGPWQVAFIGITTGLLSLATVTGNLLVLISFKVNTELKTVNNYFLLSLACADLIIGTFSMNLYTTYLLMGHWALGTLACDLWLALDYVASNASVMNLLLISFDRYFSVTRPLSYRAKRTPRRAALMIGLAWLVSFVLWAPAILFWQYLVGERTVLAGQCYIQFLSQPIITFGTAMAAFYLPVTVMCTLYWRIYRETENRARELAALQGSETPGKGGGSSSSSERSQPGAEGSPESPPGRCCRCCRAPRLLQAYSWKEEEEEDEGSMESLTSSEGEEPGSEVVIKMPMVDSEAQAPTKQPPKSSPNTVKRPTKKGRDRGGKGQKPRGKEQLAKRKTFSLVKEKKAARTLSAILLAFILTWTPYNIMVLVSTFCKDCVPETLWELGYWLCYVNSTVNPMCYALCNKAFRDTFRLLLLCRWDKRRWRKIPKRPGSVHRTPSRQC
BAP1 block: human BAP1 deubiquitinase inhibition | calls only at 20 µM | AID 436 | recombinant BAP1, Ub-AMC hydrolysis fluorescence kinetic; stronger effect = lower value | 0.48% of 72,000 active;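 active means activity remaining at or below 50% of control, provided the compound also passes the data quality filters; inactive means the rest, including low values that fail the filters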
M1 agonist: M1 muscarinic receptor agonism. CHO-M1 cells, Fluo-4 calcium fluorescence, agonist mode; stronger effect = higher value. B-score at 10 µM. 3% of 64,000 active. AID 626;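 active means fluorescence rise, raw or as B-score row- and column-corrected plate score, outside the 99.7% band of its plate's samples, either direction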
E coli WT exp: E. coli BW25113 growth inhibition, expanded screen; growth inhibition, % at 100 µM; 0.15% of 98,000 active; OD600 absorbance;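 active means growth inhibition above about 50% at one test dose, limit read from the data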;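 further: growth measured after 20 h incubation at 37 °C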
tolC growth inh: blocks growth of E. coli BW25113 tolC mutant; growth inhibition, % at 10 µM (by protocol); 2.2% of 65,000 active; AID 573; OD615;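 active means growth inhibition at or above a cutoff equal to the mean over every tested compound plus 3 SD, cut at about 60% in these data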;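 further: growth measured after 20 h incubation at 37 °C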
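Test system: tolC-deleted E. coli BW25113; medium: LB with kanamycin 50 µg/mL; compound: single-point testing at 10 µM; incubation: 20 h compound exposure of bacteria at 37 °C; signal: OD at 615 nm; evaluation: growth inhibition in percent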
Hsp90 inh: displaces geldanamycin probe from tumor Hsp90 | P07900 | NCI-N417 lysate Hsp90, Cy3B-geldanamycin FP displacement | inhibition, % at 30 µM | 0.35% of 64,000 active | AID 429;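 active means inhibition above 50%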
M1 ag confirm: rat M1 muscarinic agonism, confirmation | fluorescence change (max-min) at 10 µM | shares compounds with M1 agonist | 19% of 1,700 active | AID 1488 | CHO-M1 cells, Fluo-4 calcium fluorescence, agonist mode; actives lie on both sides;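 active means fluorescence change differs from the solvent-only DMSO control mean at a set confidence level in both duplicate runs; inconclusive means differs from solvent-only control mean in just one of two runs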;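 further: an EC20 dose of acetylcholine follows compound addition during the same imaging run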
M4 agonist ctr: counter-screen for M1 agonists: activity at rat M4 receptor | 9% of 1,700 active | AID 1741 | shares compounds with M1 agonist | fluorescence change (max-min) at 10 µM | CHO M4/Gqi5 cells, Fluo-4 calcium fluorescence, agonist mode; actives lie on both sides;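 active means fluorescence change differing from the plate's solvent-only control wells at 99.7% confidence in both duplicates, whether higher or lower; inconclusive means differs from solvent controls in only one of two duplicates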
A number is an active result; - = inactive; ? = inconclusive; . = no result shown.

SMILES	M1 antag	BAP1 block	M1 agonist	E coli WT exp	tolC growth inh	Hsp90 inh	M1 ag confirm	M4 agonist ctr
CN1CCN(CC(=O)N2c3ccccc3Sc3ccccc32)CC1	.	-	.	.	.	.	.	.
Cc1ccc2cc(CN(Cc3ccco3)C(=O)NCc3ccccc3)c(=O)[nH]c2c1C	-	-	-	-	-	-	.	.
CN(C)c1ccc(/C=C/C(O)=C2/C(=O)N(C)C3(C)CC2c2ccccc2O3)cc1 (stereo not given)	-	-	28	-	-	-	232	229
CCOC(=O)N1CCN(C(=O)C(C)N(c2ccc(Oc3ccccc3)cc2)S(C)(=O)=O)CC1 (stereo not given)	-	-	3.6	-	-	-	-	-
Cc1ccc(C)c(N2CCN(C(=O)c3ccc(CS(=O)(=O)c4ccccc4C)o3)CC2)c1	-	-	2.8	-	-	-	-	-
CC(CN1CCOCC1)(NS(=O)(=O)c1ccccc1)c1ccccc1 (stereo not given)	-	-	18	-	-	-	?	-
CC(=O)c1c(C)[nH]c(C(=O)OCCCCN2C(=O)c3ccccc3C2=O)c1C	-2.4	-	6.4	-	-	-	-	-88
Oc1ccc(Br)cc1-c1nc2cnccn2c1NC1CCCCC1	.	.	.	-	.	.	.	.
CCOc1ccc2nc(NC(=O)C(NS(=O)(=O)c3cccs3)C(C)C)sc2c1 (stereo not given)	-	-	-	-	-	-	.	.
COc1ccc(-c2c3c(=O)n(C)c(=O)n(C)c3cn2-c2ccccc2)cc1	-	-	2.2	-	96	-	?	-
O=C(Nc1cccc2nsnc12)C1CC(=O)N(c2ccccc2)C1 (stereo not given)	-	-	-2.7	-	-	-	?	?
CCCCOC(=O)CNS(=O)(=O)c1ccc([N+](=O)[O-])cc1	.	-	.	.	.	.	.	.
O=C(Nc1nccs1)C12CC3CC(C1)CC(C(=O)Nc1nccs1)(C3)C2	-	-	4	-	-	-	?	-
CCCCc1cc(O)c(CCCC)c(O)c1	-3.3	-	37	-	63	-	275	320
CCOC(=O)c1nn2c(C(F)(F)F)cc(-c3ccc(OC)cc3)nc2c1Cl	.	-	.	.	.	.	.	.
O=C1C(Cl)=C(N(Cc2ccccc2)Cc2ccccc2)C(=O)N1c1ccc(Cl)cc1	.	-	.	.	.	.	.	.
Cc1cccc2cc3c(N)c(C(=O)N4CCOCC4)sc3nc12	-	-	7	-	-	-	?	-
CC(=O)Oc1cc2oc3cc(C)ccc3[nH]c2c2c(=O)c3ccccc3c(=O)c12	.	-	.	.	.	.	.	.
COc1cc(C)c(S(=O)(=O)n2nnc3ccccc32)cc1C	.	.	.	-	.	.	.	.
CN1C(=O)CSc2ccc(NC(=O)N3CCc4ccccc43)cc21	-	-	2.8	-	-	-	-	-
COc1cccc(C2=CC(c3ccc(N(C)C)cc3)n3ncnc3N2)c1 (stereo not given)	-	-	2.2	-	-	-	-	-
CCOC(=O)CC(=O)CSc1nc(C)cc(C)c1C#N	.	.	.	-	.	.	.	.
O=C(CN1CCCC1)NCC12CC3CC(CC(C3)C1)C2	-	-	-	-	-	-	.	.
O=C(Cn1c(C(=O)NCC2CCCO2)cc2sccc21)c1ccccc1 (stereo not given)	-	-	-	-	-	-	.	.
CCOC(=O)Cc1nnc2c(Nc3ccc(C)cc3)nc3nonc3n12	-	-	-	-	-	-	.	.
SMILES	M1 antag	BAP1 block	M1 agonist	E coli WT exp	tolC growth inh	Hsp90 inh	M1 ag confirm	M4 agonist ctr
O=C(Nc1ccc(N2CCOCC2)cc1)Nc1ccc2nc(-c3ccco3)c(-c3ccco3)nc2c1	-	.	2.8	-	-	-	-	-
CC1CCN(CC(=O)N2CCCc3c2c(=O)oc2ccc(OCc4ccccc4)cc32)CC1	.	.	.	-	.	.	.	.
COc1ccc(CCNC(=O)c2sc3ccccc3c2Cl)cc1	.	-	.	.	.	.	.	.
Cc1ccc(/C=c2\s/c(=C(/C#N)C(=O)N3CCCC3)n(Cc3ccco3)c2=O)s1	-	-	3	-	-	-	-	-
Cc1ccc(C(=O)Nc2ccc(NC(=O)c3ccc(C(C)(C)C)cc3)cc2)cc1[N+](=O)[O-]	.	-	.	.	.	.	.	.
c1ccc(N2CCN(c3nc4ccccc4n4nnnc34)CC2)cc1	-	-	17	-	-	-	?	?
c1ccc(-n2ncc3c2ncn2cnnc32)cc1	-	-	27	-	-	-	-	-
CCOC(=O)c1ccc(S(=O)(=O)Nc2ccccc2-c2nnn(CC)n2)cc1	-3	-	3.8	-	-	-	?	?
O=S(=O)(Nc1cnc2ccccc2c1)N1CCCCCC1	-	-	-2.5	-	-	-	-	-
CC1CCCCN1C(=O)CSCC(=O)Nc1nc(-c2cccs2)cs1 (stereo not given)	-	-	8	-	-	-	-	-
Oc1c(/C=N/c2ncn[nH]2)ccc2ccccc12	-	-	4.9	-	-	-	-	?
Cc1nc2ccccc2c2oc(C(=O)N3CCN(C4CCCCC4)CC3)cc12	-3.2	-	2.4	-	-	-	?	-
Cc1ccc(S(=O)(=O)Cc2ccc(C(=O)N3CCN(c4cc(C)ccc4C)CC3)o2)cc1	-	-	-	-	-	-	.	.
CC(=O)c1c(C)[nH]c(C(=O)CSc2nnc(-c3ccco3)n2Cc2ccccc2)c1C	-	-	2.6	-	-	-	-	-
COCCCn1c(=NC(=O)c2ccncc2)c(C#N)cc2c(=O)n3cccc(C)c3nc21	-	-	129	-	-	-	469	363
CN(C)CCNc1nc2c(c(=O)[nH]c(=O)n2C)n1CC(O)COc1ccc(Cl)cc1Cl (stereo not given)	-	-	4.2	-	-	-	-	-
Cc1ccccc1-c1nc(CS(=O)(=O)CC(=O)NCCCN2CCCC2=O)c(C)o1	-	-	-	-	-	-	.	.
C=CCNS(=O)(=O)c1cccc2cc(C(=O)O)c(O)cc12	-	-	3.6	-	-	-	-	-
Cc1cccc(N2CCN(C(=O)c3ccc(CS(=O)(=O)c4ccccc4C)o3)CC2C)c1 (stereo not given)	-2.2	-	9.2	-	-	-	?	-
COc1cc(C(=O)Nc2nccs2)c(Br)c(OC)c1OC	-	.	2.9	-	-	-	-	-
CCCCNc1cc(C(=O)O)cc(S(N)(=O)=O)c1Oc1ccccc1	-	.	-	.	-	-	.	.
Cc1sc2nc(CSc3nc4ccccc4c(=O)n3CCCN3CCOCC3)[nH]c(=O)c2c1C	-	.	11	-	-	-	-	-
CC(=O)c1cc2c(cc1NC(=O)Nc1cccc(Cl)c1)OCCO2	-	-	19	-	-	-	-	-
Cc1ccc(N(C(=O)c2cccc([N+](=O)[O-])c2)c2ccc3ccccc3c2)cc1	.	-	.	.	.	.	.	.
CCOC(=O)N1CCN(c2ncnc3c2[nH]c2ccc(OC)cc23)CC1	-	-	2.1	-	-	-	?	-
Nc1nnc(N2CCc3ccccc32)s1	-	-	3.4	-	-	-	?	-72
CCOC(=O)Cc1nnc2c(Nc3ccccc3F)nc3nonc3n12	-	-	4.3	-	79	-	?	-
